Experimental data reported in ChEMBL document CHEMBL1150956, “Antitubercular natural products: berberine from the roots of commercial Hydrastis canadensis powder. Isolation of inactive 8-oxotetrahydrothalifendine, canadine, beta-hydrastine, and two new quinic acid esters, hycandinic acid esters-1 and -2” (1998).
The source made the active and inactive calls. No cut-off for these calls is given here.

Columns and labels:
[1] = system: Mycolicibacterium smegmatis; experiment: Antimicrobial activity against Mycobacterium smegmatis ATCC 607 at 1000 ug/ml; assay type: functional, organism-based
[2] = system: Staphylococcus aureus; experiment: Antimicrobial activity against Staphylococcus aureus ATCC 13709 at 1000 ug/ml; assay type: functional, organism-based
[3] = system: Candida albicans; experiment: Antimicrobial activity against Candida albicans ATCC 10231 at 1000 ug/ml; assay type: functional, organism-based
[4] = system: Klebsiella pneumoniae; experiment: Antimicrobial activity against Klebsiella pneumoniae ATCC 10031 at 1000 ug/ml; assay type: functional, organism-based
[5] = system: Mycobacterium intracellulare; experiment: Antimicrobial activity against recombinant Mycobacterium intracellular expressing pMV361 lux after 3 days by luciferase assay; assay type: functional; details: 72 h
Procedure, shortened: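 Recombinant M. intracellulare pMV361 lux at about 5e5 cfu/mL final, in Middlebrook 7H9 broth with compound at 0.1–50 µg/mL; no-drug 1% DMSO growth controls. Incubated at 36 °C in ambient air. 100 µL culture plus 100 µL of 1 mM luciferin, read as RLU at day 0 (within 30 min) and after 3 days.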

[6] = system: Pseudomonas aeruginosa; experiment: Antimicrobial activity against Pseudomonas aeruginosa ATCC 27853 at 1000 ug/ml; assay type: functional, organism-based
[7] = system: Escherichia coli; experiment: Antimicrobial activity against Escherichia coli ATCC 9637 at 1000 ug/ml; assay type: functional, organism-based
[8] = system: Salmonella enterica subsp. enterica serovar Gallinarum; experiment: Antimicrobial activity against Salmonella gallinarum ATCC 9184 at 1000 ug/ml; assay type: functional, organism-based
[9] = system: Klebsiella pneumoniae; experiment: Antimicrobial activity against Klebsiella pneumoniae ATCC 10031; assay type: functional
[10] = system: Staphylococcus aureus; experiment: Antimicrobial activity against Staphylococcus aureus ATCC 13709; assay type: functional
[11] = system: Candida albicans; experiment: Antimicrobial activity against Candida albicans ATCC 10231; assay type: functional
[12] = system: Mycolicibacterium smegmatis; experiment: Antimicrobial activity against Mycobacterium smegmatis ATCC 607; assay type: functional
[13] = system: Pseudomonas aeruginosa; experiment: Antimicrobial activity against Pseudomonas aeruginosa ATCC 27853; assay type: functional
[14] = system: Salmonella enterica subsp. enterica serovar Gallinarum; experiment: Antimicrobial activity against Salmonella gallinarum ATCC 9184; assay type: functional
[15] = system: Escherichia coli; experiment: Antimicrobial activity against Escherichia coli ATCC 9637; assay type: functional

Row | SMILES | Activity [1] | Activity [2] | Activity [3] | Activity [4] | MIC [5] [µg/mL] | other results
1 | CCCCOC(=O)[C@@]1(O)CC(OC(=O)/C=C/c2ccc(OC(C)=O)c(OC)c2)[C@H](OC(C)=O)[C@H](OC(C)=O)C1 (some centres not stated) | inactive | inactive | inactive |  |  | 
2 | COc1c(OC(C)=O)ccc2c1C(=O)N1CCc3cc4c(cc3C1C2)OCO4 (configuration not stated) | inactive | inactive | inactive | inactive | > 50 | 
3 | CCCCOC(=O)[C@@]1(O)CC(OC(C)=O)[C@H](OC(=O)/C=C/c2ccc(OC(C)=O)c(OC)c2)[C@H](OC(C)=O)C1 (some centres not stated) | inactive | inactive | inactive |  |  | 
4 | CCCCOC(=O)[C@@]1(OC(C)=O)CC(OC(C)=O)[C@H](OC(=O)/C=C/c2ccc(OC(C)=O)c(OC)c2)[C@H](OC(C)=O)C1 (some centres not stated) | inactive | inactive | inactive |  |  | 
5 | COc1ccc2c(c1OC)C(=O)O[C@@H]2C1c2cc3c(cc2CCN1C)OCO3 (some centres not stated) | inactive | inactive | inactive | inactive |  | Activity [6]: inactive; Activity [7]: inactive; Activity [8]: inactive
6 | CCCCOC(=O)[C@@]1(O)CC(O)[C@H](OC(=O)/C=C/c2ccc(O)c(OC)c2)[C@H](O)C1 (some centres not stated) | inactive | inactive | inactive |  |  | 
7 | CCCCOC(=O)[C@@]1(O)CC(OC(=O)/C=C/c2ccc(O)c(OC)c2)[C@H](O)[C@H](O)C1 (some centres not stated) | inactive | inactive | inactive |  |  | 
8 | COc1ccc2c(c1OC)C(=O)N1CCc3cc4c(cc3C1C2)OCO4 (configuration not stated) | inactive | inactive | inactive | inactive | > 50 | 
9 | COc1ccc2cc3[n+](cc2c1OC)CCc1cc2c(cc1-3)OCO2.[Cl-] [BERBERINE CHLORIDE] |  |  |  |  | 200 | MIC [9]: 100 µg/mL; MIC [10]: 50 µg/mL; MIC [11]: 100 µg/mL; MIC [12]: 25 µg/mL
10 | CN[C@@H]1[C@H](O[C@H]2[C@H](O[C@H]3[C@H](O)[C@@H](O)[C@H](N=C(N)N)[C@@H](O)[C@@H]3N=C(N)N)O[C@@H](C)[C@]2(O)C=O)O[C@@H](CO)[C@H](O)[C@H]1O.CN[C@@H]1[C@H](O[C@H]2[C@H](O[C@H]3[C@H](O)[C@@H](O)[C@H](N=C(N)N)[C@@H](O)[C@@H]3N=C(N)N)O[C@@H](C)[C@]2(O)C=O)O[C@@H](CO)[C@H](O)[C@H]1O.O=S(=O)(O)O.O=S(=O)(O)O.O=S(=O)(O)O [STREPTOMYCIN SULFATE] |  |  |  |  |  | MIC [9]: 1.56 µg/mL; MIC [10]: 6.25 µg/mL; MIC [13]: 25 µg/mL; MIC [14]: 50 µg/mL; MIC [11]: > 100 µg/mL; MIC [12]: 1.56 µg/mL; MIC [15]: 6.25 µg/mL
11 | CCCCOC(=O)[C@@]1(OC(C)=O)CC(OC(=O)/C=C/c2ccc(OC(C)=O)c(OC)c2)[C@H](OC(C)=O)[C@H](OC(C)=O)C1 (some centres not stated) | inactive | inactive | inactive |  |  | 
12 | COc1ccc2c(c1OC)CN1CCc3cc4c(cc3[C@@H]1C2)OCO4 [CANADINE] | inactive | inactive | inactive | inactive | > 50 | 
13 | COc1c(O)ccc2c1C(=O)N1CCc3cc4c(cc3C1C2)OCO4 (configuration not stated) | inactive | inactive | inactive | inactive | > 50 | 
